Consider one compound from ChEMBL document CHEMBL2169822, “Discovery and optimization of 1,3,4-trisubstituted-pyrazolone derivatives as novel, potent, and nonsteroidal farnesoid X receptor (FXR) selective antagonists” (J Med Chem, 2012).

Assay [1] deals with T1, Peroxisome proliferator-activated receptor gamma (Homo sapiens) (UniProt P37231).
T1 sequence (whole entry): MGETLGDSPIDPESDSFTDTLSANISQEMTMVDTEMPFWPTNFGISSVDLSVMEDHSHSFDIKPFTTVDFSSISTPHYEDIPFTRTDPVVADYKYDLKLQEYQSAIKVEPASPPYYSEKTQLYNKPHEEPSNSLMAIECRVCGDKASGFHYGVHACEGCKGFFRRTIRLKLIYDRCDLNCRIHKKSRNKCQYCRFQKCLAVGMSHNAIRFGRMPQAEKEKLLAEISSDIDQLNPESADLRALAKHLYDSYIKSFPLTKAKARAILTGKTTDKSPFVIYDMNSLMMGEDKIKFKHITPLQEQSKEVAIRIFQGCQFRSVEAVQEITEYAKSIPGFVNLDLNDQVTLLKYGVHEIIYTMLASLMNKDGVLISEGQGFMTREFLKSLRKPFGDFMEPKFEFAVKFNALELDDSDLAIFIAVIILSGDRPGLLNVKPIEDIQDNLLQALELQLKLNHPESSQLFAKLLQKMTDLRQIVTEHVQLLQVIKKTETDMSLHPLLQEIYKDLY
Description: Antagonist activity at recombinant PPARgamma LBD expressed in HEK293T cells co-expressing GAL4 DBD assessed as inhibition of rosiglitazone-induced transactivation at 20 uM by luciferase reporter gene assay. Format: functional, cell-based. As to conditions: HEK-293T. The gist of the method: (§1)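 One-hybrid assay in HEK293T cells cotransfected with a Gal4 DBD–NR-LBD fusion (RXRα, LXRα, GR, PR, PPARδ or PPARγ) plus UAS-TK-Luc reporter. Compound was 20 μM, given alone or with agonist: 9cRA 0.1 μM (RXRα), TO901317 0.5 μM (LXRα), dexamethasone 50 nM (GR), progesterone 100 nM (PR), GW1516 10 μM (PPARδ), rosiglitazone 10 μM (PPARγ). Luciferase read-out; three independent experiments.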
In general terms: In a reporter assay the amount or activity of a reporter protein is the signal.

The target of assay [2] is T2, Progesterone receptor (Homo sapiens) (UniProt P06401).
T2 sequence (whole entry): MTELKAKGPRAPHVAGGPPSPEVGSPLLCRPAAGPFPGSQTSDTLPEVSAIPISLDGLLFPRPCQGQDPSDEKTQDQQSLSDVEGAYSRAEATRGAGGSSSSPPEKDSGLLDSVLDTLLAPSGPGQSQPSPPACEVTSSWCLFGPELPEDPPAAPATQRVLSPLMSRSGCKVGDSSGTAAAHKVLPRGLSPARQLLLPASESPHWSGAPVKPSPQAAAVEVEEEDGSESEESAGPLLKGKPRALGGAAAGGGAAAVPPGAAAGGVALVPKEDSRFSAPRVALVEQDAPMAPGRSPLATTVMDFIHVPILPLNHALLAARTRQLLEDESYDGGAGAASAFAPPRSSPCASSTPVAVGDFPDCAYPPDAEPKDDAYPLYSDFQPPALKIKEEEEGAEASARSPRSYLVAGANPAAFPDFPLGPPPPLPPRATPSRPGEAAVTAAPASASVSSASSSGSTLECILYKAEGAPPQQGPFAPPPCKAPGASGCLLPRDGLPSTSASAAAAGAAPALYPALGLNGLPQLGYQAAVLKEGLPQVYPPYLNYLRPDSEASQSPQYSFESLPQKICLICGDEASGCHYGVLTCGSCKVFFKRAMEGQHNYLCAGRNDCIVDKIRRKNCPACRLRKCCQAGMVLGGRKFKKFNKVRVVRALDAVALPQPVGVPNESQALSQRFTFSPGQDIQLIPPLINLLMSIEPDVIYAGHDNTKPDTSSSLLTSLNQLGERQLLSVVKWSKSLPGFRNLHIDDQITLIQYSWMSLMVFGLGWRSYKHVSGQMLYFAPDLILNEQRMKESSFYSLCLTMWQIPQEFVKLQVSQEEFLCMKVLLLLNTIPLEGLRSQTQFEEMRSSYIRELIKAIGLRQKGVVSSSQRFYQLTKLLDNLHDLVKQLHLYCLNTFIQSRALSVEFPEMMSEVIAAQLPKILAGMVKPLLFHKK
Briefly: Antagonist activity at recombinant PR LBD expressed in HEK293T cells co-expressing GAL4 DBD assessed as inhibition of progesterone-induced transactivation at 20 uM by luciferase reporter gene assay. Format: functional, cell-based. Conditions: HEK-293T. The gist of the method: as §1

Assay [3] concerns the target T3, Bile acid receptor (Homo sapiens) (UniProt Q96RI1).
T3 sequence (whole entry): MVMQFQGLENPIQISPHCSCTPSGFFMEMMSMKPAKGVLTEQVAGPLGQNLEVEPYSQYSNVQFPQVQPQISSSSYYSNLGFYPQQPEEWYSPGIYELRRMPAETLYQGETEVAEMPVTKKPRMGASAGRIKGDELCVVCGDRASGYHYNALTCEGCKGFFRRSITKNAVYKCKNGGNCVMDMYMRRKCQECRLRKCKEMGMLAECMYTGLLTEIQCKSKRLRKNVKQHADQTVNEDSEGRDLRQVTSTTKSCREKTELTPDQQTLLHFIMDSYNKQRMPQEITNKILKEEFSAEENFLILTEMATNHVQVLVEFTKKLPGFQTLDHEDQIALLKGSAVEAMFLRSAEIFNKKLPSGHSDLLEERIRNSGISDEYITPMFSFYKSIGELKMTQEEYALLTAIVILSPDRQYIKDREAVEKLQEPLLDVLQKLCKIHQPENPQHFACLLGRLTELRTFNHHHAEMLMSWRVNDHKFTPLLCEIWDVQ
Description: Antagonist activity at human FXR in human HepG2 cells assessed as reduction in triglyceride level after 24 hrs. Format: functional, cell-based. The gist of the method:
(§2)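 HepG2 cells were serum-starved overnight in FBS-free DMEM, then given DMSO or compound for 24 h in serum-free DMEM. Cells were lysed in RIPA buffer, sonicated on ice and centrifuged at 12000 rpm, 4 °C. Triglyceride and total cholesterol in the cleared lysate were measured by kits, with total protein by BCA. At least three experiments.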

In assay [4] the test system is Mus musculus. Briefly: Reduction of hepatic triglyceride level in cholesterol-fed C57BL/6 mouse at 50 mg/kg, po after 10 days. Format: functional. Set-up: scale not given: the % may be the effect or the level left. The gist of the method: (§3)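 Male C57BL/6 mice, 8–12 weeks old, were randomized into five groups of nine. Control mice had ground chow; the other groups had chow with 2% cholesterol. Compound (50 or 100 mg/kg) or reference (100 mg/kg) was suspended in 0.5% CMC-Na and given by oral gavage; control and vehicle mice got 0.5% CMC-Na. Serum and hepatic triglyceride and total cholesterol were measured.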

Assay [5] has as its target T3, Bile acid receptor (Homo sapiens). Description: Antagonist activity at human FXR in human HepG2 cells assessed as reduction in cholesterol level at 10 uM after 24 hrs. Format: functional, cell-based. The method, boiled down:
as §2

Assay [6] has as its system HEK-293T. Description: Antagonist activity at FXRalpha/RXRalpha expressed in HEK293T cells co-expressing GAL4 DBD assessed as inhibition of CDCA-induced transactivation at 40 uM after 18 hrs by luciferase reporter gene assay. Conditions: Homo sapiens. Format: functional, cell-based. The gist of the method: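 FXR transactivation in HEK293T cells transiently transfected with pcDNA3.1-FXRα, pcDNA3.1-RXRα, pGL3-FXRE-Luc and pRL-SV40 Renilla vector. Medium was replaced 6 h after transfection with medium holding compound at varied concentrations, with or without 20 μM CDCA, for 18 h. Read-out was dual-luciferase. Three independent experiments.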

In assay [7] the test system is Mus musculus. Briefly: Reduction of hepatic cholesterol level in cholesterol-fed C57BL/6 mouse at 100 mg/kg, po after 10 days. Format: functional. Set-up: scale not given: the % may be the effect or the level left. The gist of the method:
as §3

The source made the active and inactive calls. No cut-off for these calls is given here.

As for `COc1cc(/C=C2\C(=O)N(c3cccc([N+](=O)[O-])c3)N=C2c2ccccc2)ccc1O`, the inhibition result in assay [1] and in assay [2] was “inactive” in each case. The inhibition result is “Dose-dependent effect” in assay [3] and 27.1% in assay [5]. For the same compound, the Activity in assay [4] turned out to be 43.5%; in assay [7], 47.5%. Further, in assay [6], the inhibition entry is “Active”.

For orientation: inhibition means the change of the read-out against control, counted positive when it falls.
